Results collected from several papers.
Target: Serine/threonine-protein kinase WNK3 (WNK3, Homo sapiens, UniProt Q9BYP7)

CCN(CC)CCNC(=O)c1c(C)[nH]c(/C=C2\C(=O)Nc3ccc(F)cc32)c1C — inhibition (enzyme activity; inhibitor; 0.3 µM): -4%
Nc1ncnc2occ(-c3ccc(NC(=O)Nc4cc(C(F)(F)F)ccc4F)cc3)c12 — remaining signal (cell-free assay; inhibitor; 20 µM): 58%
O=C(Nc1cnn(-c2csc(C(=O)NC3COC3)c2)c1)Nc1c(F)cccc1Cl — remaining activity (enzyme activity; inhibitor; 5 µM): 91.8%
CCCOc1ccc([C@H]2[C@H](C(=O)O)[C@@H](c3ccc4c(c3)OCO4)CN2CC(=O)Nc2c(CC)cccc2CC)cc1 — remaining binding (cell-free assay; competition with immobilised ligand; 1 µM): 90%
O=C1Nc2ccc(Cl)cc2C1=Cc1cc(Cl)c(O)c(Cl)c1 — remaining signal (cell-free assay; 0.5 µM): 90.7%
Cc1cc(NC(=O)c2cccc(S(F)(F)(F)(F)F)c2)cc(-n2ccn3nc(-c4cccnc4)cc23)c1 — remaining binding (cell-free assay; competition with immobilised ligand; 1 µM): 100%
CC(C)(O)[C@H]1CC[C@H](Nc2ccc3ncc(-c4cccc(C(F)(F)F)c4)n3n2)CC1 — remaining activity (enzyme activity; inhibitor; 1 µM): 90.7%
CNCc1ccccc1-c1csc([C@@H](C)Nc2nc(C)nc3cc(OC)c(OC)cc23)c1 — remaining binding (cell-free assay; competition with immobilised ligand; 1 µM): 100%
Cc1ccc(NC(=O)c2ccc(C)c(C(F)(F)F)c2)cc1C#Cc1nn(C2CCC(O)CC2)c2ncnc(N)c12 (centres unmarked) — remaining signal (cell-free assay; 10 µM): 39%
CCCOc1ccc(OC)c(F)c1C(=O)c1ccc(C(=O)N[C@@H]2CNC[C@H]2NC(=O)c2ccc3[nH]ncc3c2)cc1 — remaining activity (enzyme activity; inhibitor; 10 µM): 95%
O=C(NCCCC1CCCCC1)c1ccc(CNC(=O)c2cnn(-c3ccccc3)c2C(F)(F)F)cc1 — remaining binding (cell-free assay; competition with immobilised ligand; 0.1 µM): 100%
Cc1cnc(NC2CCOCC2)nc1-n1cnc(C(=O)NC(CN)c2cc(F)cc(Cl)c2)c1 (centres unmarked) — remaining activity (enzyme activity; inhibitor; radiometric; 1 µM): 103%
Cc1ccc(Nc2nccc(N(C)c3ccc4c(C)n(C)nc4c3)n2)cc1S(N)(=O)=O — inhibition (enzyme activity; inhibitor; 0.3 µM): -4%
CC(C)(C)c1nc2c(s1)c1nc(N)ncc1c1ccc(NS(=O)(=O)c3c(F)cccc3F)c(F)c12 — remaining activity (enzyme activity; inhibitor; radiometric; 1 µM): 91%
Cc1cc(NC(=O)c2cccc3cc(-c4cccc5[nH]nc(N)c45)ccc23)ccc1F — activity vs control (enzyme activity; inhibitor; 0.1 µM): 93%
CNC(=O)c1cc(Oc2ccc(NC(=O)Nc3ccc(Cl)c(C(F)(F)F)c3)cc2)ccn1 — inhibition (enzyme activity; inhibitor; 0.3 µM): -6%
CC(C)(O)c1cncc(-c2nc3ccc(F)cc3n2C2CC2)c1 — remaining binding (cell-free assay; competition with immobilised ligand; 1 µM): 100%
